From ChEMBL document CHEMBL5357047, “The development of thymol-isatin hybrids as broad-spectrum antibacterial agents with potent anti-MRSA activity” (RSC Med Chem, 2024)
In brackets after ≈: the same amount, converted by molar mass. Activity calls are given as the source filed them. The calls are words filed in the database; no cut-off is given here.

What was measured:
Staphylococcus aureus [1] = assay: Anti-biofilm activity against Methicillin-resistant Staphylococcus aureus assessed as biofilm volume/area at 2XMIC measured after 48 hrs by crystal violet staining based phase contrast microscopy (reference value: 18.37 +/-1.14 um3/um2); assay type: functional
[2] = test system: Staphylococcus epidermidis; assay: Antibacterial activity against Staphylococcus epidermidis MTCC 435 assessed as inhibition of bacterial growth measured after 48 hrs by broth microdilution method; assay type: functional
Escherichia coli [3] = assay: Antibacterial activity against Escherichia coli MTCC 119 assessed as inhibition of bacterial growth at 50 uM measured after 48 hrs by agar well diffusion method; assay type: functional; settings: read-out: IZ
[4] = Toxicity against Galleria mellonella assessed as metabolic activity of larva at 20 mg/kg measured every 12 hrs for 120 hrs; assay type: organism-based; settings: in vivo
Summary of the method: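 Uninfected Galleria mellonella larvae (0.2–0.4 g, ten per group) given 20 mg kg−1 compound, alongside untreated, PBS and PBS + 2% DMSO vehicle controls; held at 37 °C and checked every 12 h for 120 h. Larvae that turned black and gave no response to stimulus counted dead; percentage survival recorded.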

Staphylococcus aureus [5] = assay: Anti-biofilm activity against Methicillin-resistant Staphylococcus aureus assessed as biofilm substrate coverage at 2XMIC measured after 48 hrs by crystal violet staining based phase contrast microscopy (reference value: 81.43+/-3.57%); assay type: functional
Staphylococcus aureus [6] = assay: Antibacterial activity against Methicillin-resistant Staphylococcus aureus infected in Galleria mellonella assessed as larva's survial rate at 2.5 mg/kg measured after 24 to 48 hrs; assay type: functional; settings: time 24-48 hrs
Summary of the method: (§1)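 Galleria mellonella larvae (0.2–0.4 g, 10 per group) injected in the last proleg with MRSA at 5 × 10^8 ± 0.2 cells per larva, then given 2.5, 5 or 10 mg kg−1. Controls: untreated, PBS, and PBS + 2% DMSO vehicle. Held at 37 °C and checked every 12 h; larvae that were black and unresponsive counted dead. Bacterial burden by CFU at 0, 24 and 48 h.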

Staphylococcus aureus [7] = assay: Bactericidal activity against clinically isolated Staphylococcus aureus RBRJ010 assessed as inhibition of bacterial growth measured after 48 hrs by agar plate method; assay type: functional
Summary of the method: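 MBC: 10 μL from wells showing no INT colour change after broth microdilution subcultured on drug-free Mueller Hinton agar, 48 h at 37 °C aerobically; lowest concentration with no visible growth taken as MBC (μM). Triplicate.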

Staphylococcus aureus [8] = assay: Antibacterial activity against clinically isolated Staphylococcus aureus RBRJ010 assessed as inhibition of bacterial growth at 50 uM measured after 48 hrs by agar well diffusion method; assay type: functional; settings: read-out: IZ
[9] = Cytotoxicity against mouse L929 cells assessed as reduction in cell viability measured after 72 hrs by MTT assay; assay type: toxicity, cell-based
Summary of the method: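 L929 cells (ATCC) grown in DMEM with 10% FBS and penicillin/streptomycin at 37 °C, 5% CO2; seeded at 5 × 10^3 cells per well and exposed to serial dilutions for 72 h, paclitaxel as positive control. MTT (5 mg mL−1), formazan dissolved in DMSO, absorbance at 490 nm; viability relative to control after blank subtraction; IC50 in μM.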

Klebsiella pneumoniae = assay: Antibacterial activity against clinically isolated Klebsiella pneumoniae RBRJ024 assessed as inhibition of bacterial growth at 50 uM measured after 48 hrs by agar well diffusion method; assay type: functional; settings: read-out: IZ
Staphylococcus aureus [10] = assay: Anti-biofilm activity against Methicillin-resistant Staphylococcus aureus assessed as mean thickness of biofilm at 1XMIC measured after 48 hrs by crystal violet staining based phase contrast microscopy (reference value: 15.03+/-1.63 um); assay type: functional
Staphylococcus aureus [11] = assay: Antibacterial activity against Methicillin-resistant Staphylococcus aureus infected in Galleria mellonella assessed as larva's survival rate at 5 to 10 mg/kg measured after 24 to 48 hrs; assay type: functional; settings: dose 5-10 mg/kg, time 24-48 hrs; summary of the method: as §1
Staphylococcus aureus [12] = assay: Anti-biofilm activity against Methicillin-resistant Staphylococcus aureus assessed as reduction in biofilm formation at 1XMIC measured after 48 hrs by crystal violet staining based analysis; assay type: functional
Summary of the method: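 Non-adherent cells washed off with water, stained with 0.5% crystal violet 30 min at 25 °C, dye eluted with 95% ethanol, OD 545 nm. Reported as % reduction versus untreated control. Triplicate.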

Staphylococcus aureus [13] = assay: Bacteriostatic activity against Methicillin-resistant Staphylococcus aureus assessed as reduction in colony formation units at 1/2XMIC measured after 48 hrs by time-kill assay; assay type: functional, organism-based
Summary of the method: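 Samples taken at 1, 2, 4, 8, 12, 24 and 48 h, diluted in 0.9% saline and plated on Mueller Hinton agar (48 h, 37 °C). CFU counted and log10 CFU mL−1 plotted against time. Triplicate.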

Staphylococcus aureus [14] = assay: Antibacterial activity against clinically isolated Methicillin-resistant Staphylococcus aureus assessed as inhibition of bacterial growth measured after 48 hrs by broth microdilution method; assay type: functional
Escherichia coli [15] = assay: Antibacterial activity against clinically isolated Escherichia coli RBRJ013 assessed as inhibition of bacterial growth at 50 uM measured after 48 hrs by agar well diffusion method; assay type: functional; settings: read-out: IZ
Staphylococcus aureus [16] = assay: Bactericidal activity against Staphylococcus aureus MTCC 740 assessed as inhibition of bacterial growth measured after 48 hrs by agar plate method; assay type: functional
Summary of the method: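 MBC: aliquots from microdilution wells without colour change subcultured on drug-free Mueller Hinton agar, 48 h at 37 °C aerobically. MBC is the lowest concentration with no visible growth. Triplicate.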

Acinetobacter baumannii = assay: Antibacterial activity against clinically isolated Acinetobacter baumannii RBRJ027 assessed as inhibition of bacterial growth at 50 uM measured after 48 hrs by agar well diffusion method; assay type: functional; settings: read-out: IZ
Staphylococcus aureus [17] = assay: Disruption of biofilms against 48 hrs preformed Methicillin-resistant Staphylococcus aureus assessed as eradication of biofilms measured after 24 hrs by crystal violet staining method; assay type: functional
Summary of the method: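 MRSA (1 × 10^5 CFU mL−1, diluted 1:100) grown 48 h at 37 °C in tryptone soy broth with 3% glucose. […] Saline wash, 95% ethanol fixation 30 min, 0.1% crystal violet 30 min at 25 °C, elution with 95% ethanol, OD 545 nm. MBEC determined. Triplicate.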

Enterococcus faecalis = assay: Antibacterial activity against clinically isolated Enterococcus faecalis RBRJ015 assessed as inhibition of bacterial growth at 50 uM measured after 48 hrs by agar well diffusion method; assay type: functional; settings: read-out: IZ
Staphylococcus aureus [18] = assay: Anti-biofilm activity against Methicillin-resistant Staphylococcus aureus assessed as cell leakage and irregular surface at 1 to 2X MIC measured after 48 hrs by scanning electron microscopy; assay type: functional, organism-based

Cc1ccc(C(C)C)c(OCc2cn(CCCN3C(=O)C(=O)c4ccccc43)nn2)c1
Activity (Staphylococcus aureus [1]): 0.69 um3/um2
MIC [2]: 3.9 µM (≈ 1.63 µg/mL)
zone of inhibition at 50 µM (Escherichia coli [3]): 22.1 mm
Activity [4]: Non-Toxic
Activity (Staphylococcus aureus [5]): 1.83%
Activity (Staphylococcus aureus [6]): 80%
MBC (Staphylococcus aureus [7]): 3.9 µM (≈ 1.63 µg/mL)
zone of inhibition at 50 µM (Staphylococcus aureus [8]): 27.1 mm
IC50 at 72 h [9]: 125 µM
zone of inhibition at 50 µM (Klebsiella pneumoniae): 21.2 mm
Activity (Staphylococcus aureus [10]): 1.11 um
Activity (Staphylococcus aureus [11]): 90%
inhibition (INH) (Staphylococcus aureus [12]): 89.63%
Activity (Staphylococcus aureus [13]): Active
MIC (Staphylococcus aureus [14]): 1.9 µM (≈ 0.795 µg/mL)
zone of inhibition at 50 µM (Escherichia coli [15]): 20.3 mm
MBC (Staphylococcus aureus [16]): 3.9 µM (≈ 1.63 µg/mL)
zone of inhibition at 50 µM (Acinetobacter baumannii): 18.3 mm
MBEC (Staphylococcus aureus [17]): 7.8 µM
zone of inhibition at 50 µM (Enterococcus faecalis): 20.2 mm
Activity (Staphylococcus aureus [18]): Active
